From ChEMBL document CHEMBL3608303, “Discovery of novel potent and selective ligands for 5-HT2A receptor with quinazoline scaffold” (Bioorg Med Chem Lett, 2015)
pIC50, pKi: −log10 of the molar value.

What was measured:
[1] = target: T1, 5-hydroxytryptamine receptor 2A (Homo sapiens, UniProt P28223); assay: Displacement of [3H]ketanserin hydrochloride from 5-HT2A receptor (unknown origin) expressed in HEK293 cell membranes incubated for 15 mins by liquid scintillation spectrometry
[2] = target: T1, 5-hydroxytryptamine receptor 2A; assay: Displacement of [3H]ketanserin hydrochloride from 5-HT2A receptor (unknown origin) expressed in HEK293 cell membranes incubated for 15 mins by liquid scintillation spectrometry relative to control; design: concentration or dose not given beside the values
Summary of the method: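 [3H]-Ketanserin displacement at 5-HT2A, first run as percent displacement of radioligand by a 10 μM test concentration.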

[3] = target: T2, 5-hydroxytryptamine receptor 1A (Homo sapiens) (UniProt P08908); assay: (§1) Displacement of [3H]-8-OH-DPAT from 5-HT1A receptor (unknown origin) expressed in HEK293 cell membranes incubated for 15 mins by liquid scintillation spectrometry; design: concentration or dose not given beside the values
T2 sequence (whole entry): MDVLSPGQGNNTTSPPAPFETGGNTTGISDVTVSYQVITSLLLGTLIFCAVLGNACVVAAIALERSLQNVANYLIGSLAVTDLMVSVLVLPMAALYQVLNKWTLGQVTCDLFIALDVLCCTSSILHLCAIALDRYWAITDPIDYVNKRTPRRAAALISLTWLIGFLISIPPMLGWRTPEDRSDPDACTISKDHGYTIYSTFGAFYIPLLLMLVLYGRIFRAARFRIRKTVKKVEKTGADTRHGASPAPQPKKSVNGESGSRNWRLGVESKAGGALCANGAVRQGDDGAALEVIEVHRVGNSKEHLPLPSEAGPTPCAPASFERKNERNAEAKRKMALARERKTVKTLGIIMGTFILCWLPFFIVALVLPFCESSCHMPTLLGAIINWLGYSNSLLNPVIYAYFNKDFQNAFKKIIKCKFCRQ

D(2) dopamine receptor = D(2) dopamine receptor (Homo sapiens, UniProt P14416); assay: Displacement of [3H]-spiperone from dopamine D2 receptor (unknown origin) expressed in HEK293 cell membranes incubated for 15 mins by liquid scintillation spectrometry
D(3) dopamine receptor = D(3) dopamine receptor (Homo sapiens, UniProt P35462); assay: Displacement of [3H]-spiperone from dopamine D3 receptor (unknown origin) expressed in HEK293 cell membranes incubated for 15 mins by liquid scintillation spectrometry; conditions: for Ki: hek293; for pKi: read-out: Ki
D(1A) dopamine receptor [4] = target: T3, D(1A) dopamine receptor (Homo sapiens, UniProt P21728); conditions: hek293
[5] = target: T4, 5-hydroxytryptamine receptor 1A (Homo sapiens, UniProt P08908); assay: as §1
T4 sequence (P08908 whole entry): T2 sequence (whole entry)

D(1A) dopamine receptor [6] = target: T3, D(1A) dopamine receptor; assay: Displacement of [3H]-SCH-23390 from dopamine D1 receptor (unknown origin) expressed in HEK293 cell membranes incubated for 15 mins by liquid scintillation spectrometry
[7] = target: T1, 5-hydroxytryptamine receptor 2A; assay: Agonist activity at 5-HT2A receptor (unknown origin) expressed in HEK293 cell membranes assessed as induction of [35S]-GTPgammaS binding incubated for 30 mins by liquid scintillation counting method; type: functional
[8] = target: T1, 5-hydroxytryptamine receptor 2A; type: functional, cell-based, HEK293

T3 sequence (P21728 whole entry): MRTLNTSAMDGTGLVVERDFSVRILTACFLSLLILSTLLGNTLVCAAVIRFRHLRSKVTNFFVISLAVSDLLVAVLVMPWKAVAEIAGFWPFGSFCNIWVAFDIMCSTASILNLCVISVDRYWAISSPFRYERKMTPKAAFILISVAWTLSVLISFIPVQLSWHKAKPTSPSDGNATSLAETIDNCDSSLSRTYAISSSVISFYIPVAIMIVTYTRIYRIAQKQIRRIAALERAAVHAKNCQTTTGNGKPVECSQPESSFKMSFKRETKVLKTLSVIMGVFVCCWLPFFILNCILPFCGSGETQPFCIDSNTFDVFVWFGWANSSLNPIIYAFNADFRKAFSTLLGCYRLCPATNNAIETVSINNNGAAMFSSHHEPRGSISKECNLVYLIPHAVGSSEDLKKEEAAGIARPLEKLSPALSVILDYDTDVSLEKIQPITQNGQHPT
Chain of D(3) dopamine receptor (P35462 whole entry): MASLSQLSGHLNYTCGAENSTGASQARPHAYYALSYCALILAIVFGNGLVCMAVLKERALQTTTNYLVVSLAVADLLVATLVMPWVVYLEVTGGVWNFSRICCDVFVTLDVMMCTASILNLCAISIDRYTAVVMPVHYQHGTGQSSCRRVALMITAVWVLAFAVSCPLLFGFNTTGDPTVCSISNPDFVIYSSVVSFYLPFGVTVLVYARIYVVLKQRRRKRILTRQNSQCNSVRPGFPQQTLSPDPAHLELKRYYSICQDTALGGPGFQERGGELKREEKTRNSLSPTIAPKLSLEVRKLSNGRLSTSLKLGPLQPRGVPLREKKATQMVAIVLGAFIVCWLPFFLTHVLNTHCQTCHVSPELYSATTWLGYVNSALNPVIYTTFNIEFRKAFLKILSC
T1 sequence (P28223 whole entry): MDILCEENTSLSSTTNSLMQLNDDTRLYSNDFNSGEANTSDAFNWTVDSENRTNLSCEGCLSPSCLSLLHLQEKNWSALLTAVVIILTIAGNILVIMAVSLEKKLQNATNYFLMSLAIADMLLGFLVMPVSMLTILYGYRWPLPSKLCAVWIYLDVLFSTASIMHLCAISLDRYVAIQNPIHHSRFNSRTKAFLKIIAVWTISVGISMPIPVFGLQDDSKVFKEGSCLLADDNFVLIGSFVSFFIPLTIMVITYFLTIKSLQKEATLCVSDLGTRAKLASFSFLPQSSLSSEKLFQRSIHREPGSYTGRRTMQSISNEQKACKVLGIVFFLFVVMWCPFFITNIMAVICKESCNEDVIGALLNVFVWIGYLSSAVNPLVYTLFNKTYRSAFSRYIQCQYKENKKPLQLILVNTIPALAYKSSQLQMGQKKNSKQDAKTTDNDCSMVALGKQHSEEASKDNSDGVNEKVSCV
Chain of D(2) dopamine receptor (P14416 whole entry): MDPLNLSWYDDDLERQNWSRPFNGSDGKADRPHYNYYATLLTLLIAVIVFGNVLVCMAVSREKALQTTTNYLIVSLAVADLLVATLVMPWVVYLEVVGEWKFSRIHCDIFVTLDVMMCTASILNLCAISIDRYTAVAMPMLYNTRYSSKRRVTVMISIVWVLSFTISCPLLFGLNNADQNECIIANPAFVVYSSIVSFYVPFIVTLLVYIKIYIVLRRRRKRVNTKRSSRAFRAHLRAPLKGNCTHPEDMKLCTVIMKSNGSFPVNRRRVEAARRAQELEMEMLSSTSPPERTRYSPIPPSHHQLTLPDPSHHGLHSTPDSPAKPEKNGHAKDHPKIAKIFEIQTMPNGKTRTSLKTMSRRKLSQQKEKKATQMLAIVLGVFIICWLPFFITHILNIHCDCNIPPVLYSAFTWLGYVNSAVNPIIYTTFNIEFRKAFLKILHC

Row | SMILES | pKi [1] | inhibition [2] | inhibition [3] | Ki (D(2) dopamine receptor) | Ki (D(3) dopamine receptor) | Ki (D(1A) dopamine receptor [4]) | Ki [5] | inhibition (D(2) dopamine receptor) | inhibition (D(3) dopamine receptor) | inhibition (D(1A) dopamine receptor [6]) | EC50 [7] | pIC50 [8] | pKi (D(3) dopamine receptor)
1 | Ic1ccc(Nc2nc(N3CCNCC3)nc3ccccc23)cc1 | 6.30 | > 90% | 56.6% | Not Active | Not Active | Not Active |  |  |  |  |  |  | 
2 | CC(C)c1ccc(Nc2nc(N(C)C)nc3ccccc23)cc1 |  | 75.1% |  | Not Active | Not Active | Not Active | Not Active |  |  |  |  |  | 
3 | CC(C)c1ccc(Nc2nc(N3CCNCC3)nc3ccccc23)cc1 | 7.38 | > 90% | 84.3% |  |  |  |  | 14% | 22.5% | 94.8% |  |  | 
4 | COc1ccc(Nc2nc(N3CCN(CCO)CC3)nc3ccccc23)c(OC)c1 | 6.23 | > 90% |  | Not Active | Not Active | Not Active | Not Active |  |  |  |  |  | 
5 | Fc1ccccc1Nc1nc(N2CCNCC2)nc2ccccc12 | 7.15 | > 90% |  | Not Active |  | Not Active | Not Active |  | 22.5% |  | Not Active |  | 
6 | Fc1ccc(Nc2nc(N3CCOCC3)nc3ccccc23)cc1 | 6.63 | > 90% |  | Not Active |  | Not Active | Not Active |  | -0.57% |  |  |  | 
7 | COc1ccc(Nc2nc(N3CCN(CCO)CC3)nc3ccccc23)cc1 | 5.87 | > 90% |  |  |  |  |  |  |  |  |  |  | 
8 | Cc1ccc(Nc2nc(N3CCN(CCO)CC3)nc3ccccc23)c(C)c1 | 6.57 | > 90% | 81.2% | Not Active |  | Not Active |  |  | 39% |  |  |  | 
9 | Clc1ccc(Nc2nc(N3CCNCC3)nc3ccccc23)cc1 | 7.85 |  | 88.6% |  |  |  |  | 71.4% | 78.8% | 83.9% | Not Active | 5.78 | 
10 | OCCN1CCN(c2nc(Nc3ccc(Cl)cc3)c3ccccc3n2)CC1 | 6.96 |  | 53.8% |  |  |  |  | 53% | 75.6% | 80.5% | Not Active | 5.13 | 
11 | CC(C)c1ccc(Nc2nc(Nc3ccc(C(C)C)cc3)c3ccccc3n2)cc1 |  | 5.91% |  | Not Active | Not Active | Not Active | Not Active |  |  |  |  |  | 
12 | CC(C)(C)[C@@]1(O)CCN2C[C@@H]3c4ccccc4CCc4cccc(c43)[C@H]2C1 |  | > 90% |  |  |  |  |  |  |  |  |  |  | 
13 | OCCN1CCN(c2nc(Nc3ccccc3F)c3ccccc3n2)CC1 | 7.18 | > 90% |  | Not Active |  | Not Active | Not Active |  | 10.1% |  | Not Active | 5.86 | 
14 | COc1ccccc1Nc1nc(N2CCN(CCO)CC2)nc2ccccc12 | 6.84 | > 90% | 52% | Not Active |  | Not Active |  |  | 0.9% |  |  |  | 
15 | Fc1ccccc1Nc1nc(N2CCOCC2)nc2ccccc12 | 6.73 | > 90% |  | Not Active |  | Not Active | Not Active |  |  |  |  |  | 
16 | OCCN1CCN(c2nc(Nc3cccc(O)c3)c3ccccc3n2)CC1 | 7.08 | > 90% |  | Not Active |  | Not Active | Not Active |  | 11.7% |  | Not Active | 5.04 | 
17 | OCCN1CCN(c2nc(NCc3ccccc3)c3ccccc3n2)CC1 | 6.28 | > 90% |  | Not Active |  | Not Active | Not Active |  |  |  |  |  | 5.84
18 | OCCN1CCN(c2nc(Nc3ccc(F)cc3)c3ccccc3n2)CC1 | 6.92 |  |  | Not Active |  | Not Active | Not Active |  | 49.3% |  | Not Active | 4.67 | 
19 | OCCN1CCN(c2nc(Nc3ccc(I)cc3)c3ccccc3n2)CC1 | 6.42 | > 90% |  |  |  |  |  |  |  |  |  |  | 
20 | Clc1ccc(Nc2nc(N3CCOCC3)nc3ccccc23)cc1 |  | 45.3% | 16.7% |  |  |  |  |  |  | -9.36% |  |  | 
21 | COc1ccccc1Nc1nc(N2CCNCC2)nc2ccccc12 | 7.34 | > 90% |  | Not Active |  | Not Active | Not Active |  |  |  | Not Active |  | 
22 | OCCN1CCN(c2nc(Nc3ccc(Br)cc3)c3ccccc3n2)CC1 | 7.04 |  |  | Not Active |  | Not Active | Not Active |  |  |  | Not Active | 4.56 | 6.24
23 | CC(C)c1ccc(Nc2nc(N3CCN(CCO)CC3)nc3ccccc23)cc1 | 6.83 | > 90% | 42.3% | Not Active |  | Not Active |  |  |  |  |  |  | 5.94
